Source: PubChem (several laboratories)
A selection: hits, their analogues and other compounds. The true share with any hit is near 4.9%.
NF-kB neuron act – compounds increasing NF-kB expression in human neuronal cells. fold change at 12.5 µM. AID 1239. NF-kB reporter expression; hits give high values. 1.6% of 190,000 active; in the data active means fold change above about 3.3
STAT3 inh – STAT3 signaling inhibition; inhibition, % at 5.5 µM; U3A cells, IL-6 STAT3-luciferase reporter, luminescence; host cell line lacks STAT1; 0.89% of 190,000 active;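 active means inhibition above the mean inhibition across all screened compounds plus 3 SD, cut at about 44% in these data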;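 further: 0% = DMSO only wells and 100% = 100 µM nifuroxazide control wells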
STAT1 act – activators of IFN-gamma induced STAT1 signaling; NIH 3T3 STAT1-luciferase reporter, luminescence; 100% = IFN-gamma alone, no compound; activation (% of control), % at 5.5 µM; 2.6% of 200,000 active;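 active means activation above the screen-wide mean activation plus 3 SD, cut at about 130% in these data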;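 further: raw ratio to IFN-gamma control signal so 100% means no change and 0% no light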
STAT3 activator – increases IL-6 driven STAT3 reporter signal; U3A cells, IL-6 STAT3-luciferase reporter, luminescence; 100% = signal with IL-6 EC80 alone; activation (% of control), % at 5.6 µM; 0.91% of 190,000 active;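 active means activation above the screen-wide mean of compound activation plus 3 SD, cut at about 130% in these data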;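 further: 0% = background luminescence of wells with medium and substrate only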
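Test system: human U3A cells carrying STAT3-luciferase construct; control set: IL-6-only wells as 100% reference; timing: compound pre-incubation 1 h before IL-6, then 6 h stimulation at 37 °C; also added: IL-6 stimulus at 33 ng/mL final; evaluation: % activation versus median of IL-6-stimulated wells; detection: reporter luminescence signal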
STAT1 blocker – STAT1 signaling inhibition; inhibition, % at 5.5 µM; 0.35% of 200,000 active; NIH 3T3 STAT1-luciferase reporter, IFN-gamma, luminescence; AID 920;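 active means inhibition above a set limit, the mean inhibition across all tested compounds plus 3 SD, cut at about 34% in these data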;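 further: 0% = IFN-gamma with DMSO and 100% = IFN-gamma with 300 µM nifuroxazide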
APP 5'UTR act – APP 5'UTR luciferase reporter activation. SH-SY5Y APP 5'UTR luciferase reporter, luminescence; zero percent = DMSO vehicle wells. activation, % at 2 µM. 1% of 190,000 active;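 active means activation above a set limit, based on mean plus 3 SD of controls, cut at about 140% in these data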
An asterisk follows results filed as active.

SMILES	NF-kB neuron act	STAT3 inh	STAT1 act	STAT3 activator	STAT1 blocker	APP 5'UTR act
[O-]/[N+](=C/c1cccnc1)c1ccc(Br)cc1	2.1	-10	113	114	-12	93
O=C(NC1(C(F)(F)F)NC(=O)N(c2ccc(F)cc2)C1=O)c1ccncc1 (configuration not stated)	1.4	14	88	91	14	6
O=C(Nc1ccccc1Cl)c1cnccn1	1.1	27	94	82	8	-7
N#Cc1cccc(-n2nnnc2-c2ccc3c(c2)OCO3)c1	3.5*	-12	112	113	-13	28
Cc1sc(NC(=O)C2C3C=CC(C3)C2C(=O)O)c(C(N)=O)c1-c1ccc(C(C)C)cc1 (configuration not stated)	0.97	19	96	87	5	-5
c1ccc(-c2nccc(-c3ccco3)n2)nc1	1.3	21	103	87	-6	16
COc1ccc2c(c1OC)C(=O)N(c1cccc(C(F)(F)F)c1)C2	7.4*	-9	149*	112	-54	14
Cc1cc(C)n2nc(SCCOc3ccccc3F)nc2n1	1.7	14	120	90	-22	18
Cc1ccc2c(SCC(=O)NCc3ccco3)nc(-c3ccc(F)cc3)nc2c1	1.3	-7	93	111	8	1
COc1ccc(-c2cc(=O)c3cc(C)ccc3[nH]2)cc1	6.5*	9	150*	90	-55	99
O=C(OCc1ccccc1)c1ccc2c(c1)-c1ccccc1C2=O	2.5	23	123	85	-25	4
CSCC[C@H](NC(=O)CCNC(C)=O)c1nc2ccccc2[nH]1	0.93	13	97	92	4	20
CCC(=O)Nc1ccc(NC(=O)c2ccccc2Cl)nc1	2.9	2	116	101	-17	18
COc1ccc(NC(=O)c2cccn(CC=C(C)C)c2=O)cc1	1.8	8	128	100	-29	3
O=C(Nc1cnc2ccccn2c1=O)c1ccc(Cl)cc1	2.4	-8	130*	109	-33	19
COC(=O)CSc1nc(-c2cccs2)ccc1C#N	7.3*	-4	133*	108	-37	152*
CC(=O)Cc1nsc(NC(=O)c2cccc(F)c2)n1	1.8	2	142*	103	-43	-1
Cc1cc(N2CCCCC2)n2ncc(-c3ccccc3)c2n1	1.2	48*	111	63	-12	217*
O=C(c1cccs1)N(C(=O)c1cccs1)c1ccc(Br)cn1	4*	8	134*	94	-37	102
Cc1ccc(C(=O)Nc2ncc(Cc3ccc(F)cc3)s2)o1	7.9*	13	126	93	-29	134
Cc1ccc(SCc2cc(=O)[nH]c(/N=C(\N)Nc3ccc(C)c(C)c3)n2)cc1	1.1	19	90	87	11	25
COc1ccc(OC)c(C2C3=C(CCCC3=O)Nc3nnnn32)c1 (configuration not stated)	1.2	8	107	96	-7	1
N#C/C(=N\Nc1ccc(Br)cc1)C(=N)N1CCOCC1	3.1	7	146*	105	-51	80
CCOc1ccc(N=C(/C(C(=O)C(=O)N2CCOCC2)=C(\O)c2ccccc2)c2ccccc2)cc1	2.1	9	139*	96	-44	88
CCN(CCNC(=O)Nc1ccc(Cl)cc1)c1ccccc1	0.75	4	102	100	-3	9
SMILES	NF-kB neuron act	STAT3 inh	STAT1 act	STAT3 activator	STAT1 blocker	APP 5'UTR act
Cc1ccc2nc(NC(=O)CCCc3nc4ccccc4s3)sc2c1	1.4	41	114	66	-15	62
Oc1[nH]c2ccccc2c1N=Nc1ccccc1F	4.1*	-69	151*	154*	-58	66
Cc1nn(C)cc1C(C(=O)NC1CCCCC1)N(Cc1ccccc1Cl)C(=O)c1cnccn1 (configuration not stated)	1.4	6	100	98	-2	5
COc1ccc(-c2cnn3c(N)c(S(=O)(=O)C(C)(C)C)cnc23)cc1	6.4*	-13	108	116	-9	4
O=C(/C=C/c1ccco1)N1CCc2ccccc21	7.7*	35	90	73	12	250*
N#C/C(C(=O)Oc1ccccc1)=C1\C=CC=CN1	1.9	9	142*	95	-46	57
O=c1c2oc3ccccc3c2ncn1Cc1ccccc1F	3.5*	0	110	107	-11	4
CN1c2ccccc2C(=O)NC1c1ccc(Cl)cc1 (configuration not stated)	1.2	15	93	93	6	3
COc1ccc(C(=O)Nc2ccc(N3CCCC3)cc2)cc1	1.6	18	101	89	-1	20
Cc1ccccc1CN(C)CC(=O)Nc1c(C)cccc1C(C)C	0.95	-6	101	110	-3	10
O=C(O)COn1c(-c2ccc(Cl)cc2)nc2ccc(Cl)cc21	1.8	-6	113	112	-15	21
C=CCn1c(N)c(C(=O)Nc2ccc(C)cc2)sc1=S	1.8	14	131*	89	-34	-8
c1ccc(-c2csc3ncnc(NCC4COc5ccccc5O4)c23)cc1 (configuration not stated)	1.2	84*	64	31	38*	-19
Cc1cccc(OCCN2C(=O)c3ccccc3C2=O)c1	1.9	-5	140*	109	-46	18
Cc1cc(C)c2nc(Cl)c(CN(Cc3ccco3)C(=O)Nc3ccccc3C)cc2c1	2.5	14	100	91	0	-57
O=C1/C(=C\c2ccc3ccccc3c2)CCCc2ccccc21	4.8*	6	121	94	-23	41
Cc1ccc(NC(=O)Nc2ccccc2CC[N+](=O)[O-])cc1	1.2	-30	102	133*	-3	19
O=C(Nc1ccccc1C(=O)N/N=C/c1ccncc1)c1ccccc1	1.3	67*	50	45	54*	16
COc1cc2c(cc1NC(=O)c1ccccc1F)CCCC2	2.5	-33	138*	129	-42	74
Fc1cccc2sc(Nc3nnc(-c4ccco4)o3)nc12	2	-12	132*	112	-35	46
Cc1cccc(NC(=O)Nc2ccc(C)cc2Br)c1	1.6	2	123	101	-26	82
Cc1ccc(-c2noc(-c3ccccc3Br)n2)cc1	5.9*	-17	133*	123	-37	195*
CC(C)c1ccc(/C=N/NC(=O)c2nnn(-c3nonc3N)c2CSC2=NCCS2)cc1	1.5	4	94	97	6	-10
COc1ccc(C2=NC(c3ccccc3)CO2)cc1 (configuration not stated)	1.4	28	143*	74	-47	40
